{"source": "ChEMBL document CHEMBL4145441", "about": "“Discovery of N-(5-((5-chloro-4-((2-(isopropylsulfonyl)phenyl)amino)pyrimidin-2-yl)amino)-4-methoxy-2-(4-methyl-1,4-diazepan-1-yl)phenyl)acrylamide (CHMFL-ALK/EGFR-050) as a potent ALK/EGFR dual kinase inhibitor capable of overcoming a variety of ALK/EGFR associated drug resistant mutants in NSCLC” (Eur J Med Chem, 2017)", "key": {"[1]": {"molecular_target": "T1, Epidermal growth factor receptor (Homo sapiens, UniProt P00533)", "T1 sequence (P00533 whole entry)": "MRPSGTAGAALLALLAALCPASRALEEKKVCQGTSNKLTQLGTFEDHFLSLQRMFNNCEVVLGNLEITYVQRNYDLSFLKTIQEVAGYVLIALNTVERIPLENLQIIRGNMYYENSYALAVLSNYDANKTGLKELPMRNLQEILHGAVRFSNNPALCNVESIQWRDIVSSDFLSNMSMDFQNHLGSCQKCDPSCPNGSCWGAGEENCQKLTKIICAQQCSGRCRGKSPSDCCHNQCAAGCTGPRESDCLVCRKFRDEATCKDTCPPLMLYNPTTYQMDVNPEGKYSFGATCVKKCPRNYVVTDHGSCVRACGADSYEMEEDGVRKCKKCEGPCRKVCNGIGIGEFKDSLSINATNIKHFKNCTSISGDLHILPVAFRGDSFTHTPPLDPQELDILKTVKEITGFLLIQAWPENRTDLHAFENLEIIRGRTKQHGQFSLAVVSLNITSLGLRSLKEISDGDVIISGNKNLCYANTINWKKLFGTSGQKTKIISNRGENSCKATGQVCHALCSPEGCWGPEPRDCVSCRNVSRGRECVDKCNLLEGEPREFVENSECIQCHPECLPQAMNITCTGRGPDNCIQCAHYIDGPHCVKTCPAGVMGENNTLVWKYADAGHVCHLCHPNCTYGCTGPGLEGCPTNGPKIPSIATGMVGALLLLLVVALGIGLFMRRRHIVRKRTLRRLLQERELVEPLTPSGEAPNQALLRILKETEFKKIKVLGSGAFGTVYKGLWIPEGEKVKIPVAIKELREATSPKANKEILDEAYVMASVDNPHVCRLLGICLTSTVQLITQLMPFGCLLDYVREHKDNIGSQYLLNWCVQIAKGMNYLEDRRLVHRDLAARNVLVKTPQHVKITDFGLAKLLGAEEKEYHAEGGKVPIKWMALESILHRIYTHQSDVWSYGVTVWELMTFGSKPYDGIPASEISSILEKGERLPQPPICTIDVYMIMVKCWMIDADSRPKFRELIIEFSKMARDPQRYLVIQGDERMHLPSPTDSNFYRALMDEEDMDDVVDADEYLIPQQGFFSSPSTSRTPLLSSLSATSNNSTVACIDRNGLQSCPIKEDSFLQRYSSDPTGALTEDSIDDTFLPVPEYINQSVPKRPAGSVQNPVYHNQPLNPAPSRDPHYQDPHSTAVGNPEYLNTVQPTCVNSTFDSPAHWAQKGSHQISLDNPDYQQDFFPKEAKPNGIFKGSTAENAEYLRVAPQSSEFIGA", "assay": "Inhibition of recombinant human wild-type His-tagged EGFR expressed in mammalian expression system using Tyr 4 peptide as substrate after 1 hr in presence of ATP by Z-LYTE kinase assay"}, "[2]": {"molecular_target": "Epidermal growth factor receptor (Homo sapiens, UniProt P00533, T790M)", "sequence (P00533 25-1210 T790M limits assumed)": "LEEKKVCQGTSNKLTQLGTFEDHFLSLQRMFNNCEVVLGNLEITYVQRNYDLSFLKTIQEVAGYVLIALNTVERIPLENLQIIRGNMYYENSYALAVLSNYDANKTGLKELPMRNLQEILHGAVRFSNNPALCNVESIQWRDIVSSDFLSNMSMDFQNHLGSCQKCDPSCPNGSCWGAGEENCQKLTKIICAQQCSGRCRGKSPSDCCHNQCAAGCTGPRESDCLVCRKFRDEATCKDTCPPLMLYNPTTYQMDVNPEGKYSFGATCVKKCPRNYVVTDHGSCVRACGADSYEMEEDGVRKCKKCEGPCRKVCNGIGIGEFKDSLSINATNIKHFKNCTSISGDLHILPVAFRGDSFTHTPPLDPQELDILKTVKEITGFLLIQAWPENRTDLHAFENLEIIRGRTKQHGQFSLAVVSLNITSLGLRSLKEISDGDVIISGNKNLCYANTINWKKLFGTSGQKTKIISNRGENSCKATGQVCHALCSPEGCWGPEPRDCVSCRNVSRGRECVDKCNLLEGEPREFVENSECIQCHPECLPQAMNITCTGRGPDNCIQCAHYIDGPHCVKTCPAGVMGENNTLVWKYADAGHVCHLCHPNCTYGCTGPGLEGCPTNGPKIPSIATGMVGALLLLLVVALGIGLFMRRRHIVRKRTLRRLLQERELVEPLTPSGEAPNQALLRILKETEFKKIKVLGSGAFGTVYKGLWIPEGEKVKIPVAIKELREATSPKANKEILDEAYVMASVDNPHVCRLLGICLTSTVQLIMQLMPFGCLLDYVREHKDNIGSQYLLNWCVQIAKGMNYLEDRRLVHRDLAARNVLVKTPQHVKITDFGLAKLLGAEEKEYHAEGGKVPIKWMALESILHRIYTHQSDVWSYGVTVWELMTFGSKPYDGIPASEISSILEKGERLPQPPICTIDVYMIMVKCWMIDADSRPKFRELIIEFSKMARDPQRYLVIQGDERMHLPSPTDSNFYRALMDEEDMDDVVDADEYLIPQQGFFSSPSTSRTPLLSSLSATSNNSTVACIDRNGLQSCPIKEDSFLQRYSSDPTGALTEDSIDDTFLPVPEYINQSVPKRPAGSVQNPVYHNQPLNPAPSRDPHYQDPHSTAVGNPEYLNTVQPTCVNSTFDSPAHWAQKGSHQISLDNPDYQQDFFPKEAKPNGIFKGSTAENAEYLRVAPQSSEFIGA", "assay": "Inhibition of recombinant human GST-tagged EGFR T790M mutant expressed in Baculovirus expression system using Tyr 4 peptide as substrate after 1 hr in presence of ATP by Z-LYTE assay"}, "[3]": {"molecular_target": "Epidermal growth factor receptor (Homo sapiens, UniProt P00533, L858R/T790M)", "assay": "Inhibition of recombinant human GST-tagged EGFR L858R/T790M mutant expressed in Baculovirus expression system using Tyr 4 peptide as substrate after 1 hr in presence of ATP by Z-LYTE assay"}, "Homo sapiens [4]": {"organism": "Homo sapiens", "assay": "Selectivity index, ratio of IC50 for recombinant human GST-tagged EGFR L858R mutant to IC50 for recombinant human GST-tagged EGFR T790M mutant"}, "[5]": {"assay": "Antiproliferative activity against mouse BAF3 cells after 72 hrs by CellTiter-Glo assay", "format": "cell-based"}, "NCI-H1975 [6]": {"test_system": "NCI-H1975", "assay": "Cell cycle arrest in human NCI-H1975 cells assessed as accumulation at G0/G1 phase at 0.03 to 1 uM after 24 hrs by propidium iodide/RNase staining-based flow cytometry", "format": "functional"}, "[7]": {"assay": "AUC (0 to t) in Sprague-Dawley rat at 1 mg/kg, iv", "format": "ADME, organism-based", "details": "in vivo", "summary_of_the_method": "(§1)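 Rats dosed once intravenously at 1 mg/kg or orally at 10 mg/kg. Plasma exposure parameters derived: AUC0-t, AUC0-∞, MRT(0-t), Cmax, Tmax, T1/2 and oral bioavailability (F%). Values reported as mean ± spread.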"}, "[8]": {"assay": "Cmax in Sprague-Dawley rat at 1 mg/kg, iv", "format": "ADME, organism-based", "parameters": "dose 1 mg/kg, route intravenous", "details": "in vivo", "summary_of_the_method": "as §1"}, "[9]": {"assay": "Oral bioavailability in Sprague-Dawley rat at 10 mg/kg", "format": "ADME, organism-based", "details": "in vivo", "summary_of_the_method": "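Pharmacokinetics in rats given a single dose either intravenously at 1 mg/kg or orally at 10 mg/kg. Plasma parameters derived include AUC0-t, AUC0-∞, MRT(0-t), Cmax, Tmax, T1/2 and oral F (%).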"}, "[10]": {"assay": "AUC (0 to infinity) in Sprague-Dawley rat at 10 mg/kg, po", "format": "ADME, organism-based", "parameters": "dose 10 mg/kg, route oral, time infinity", "details": "in vivo", "summary_of_the_method": "as §1"}, "[11]": {"molecular_target": "T1, Epidermal growth factor receptor", "assay": "Inhibition of EGFR phosphorylation at Y1068 in human A549 cells at 300 nM after 4 hrs by immunoblotting method", "format": "cell-based"}, "[12]": {"molecular_target": "T1, Epidermal growth factor receptor", "assay": "Inhibition of EGFR in human A549 cells assessed as reduction in EGF-induced AKT phosphorylation at Ser473 residue up to 3 uM after 4 hrs by immunoblotting method", "format": "cell-based"}, "[13]": {"molecular_target": "T1, Epidermal growth factor receptor", "assay": "Inhibition of EGFR in human A549 cells assessed as reduction in EGF-induced P70S6K phosphorylation at Thr389 residue up to 3 uM after 4 hrs by immunoblotting method", "format": "cell-based"}, "[14]": {"molecular_target": "T1, Epidermal growth factor receptor", "assay": "Inhibition of EGFR in human A549 cells assessed as reduction in EGF-induced ERK phosphorylation at Thr202/Tyr204 residues up to 3 uM after 4 hrs by immunoblotting method", "format": "cell-based"}, "[15]": {"molecular_target": "T2, ALK tyrosine kinase receptor (Homo sapiens, UniProt Q9UM73)", "T2 sequence (Q9UM73 19-1620 limits assumed)": "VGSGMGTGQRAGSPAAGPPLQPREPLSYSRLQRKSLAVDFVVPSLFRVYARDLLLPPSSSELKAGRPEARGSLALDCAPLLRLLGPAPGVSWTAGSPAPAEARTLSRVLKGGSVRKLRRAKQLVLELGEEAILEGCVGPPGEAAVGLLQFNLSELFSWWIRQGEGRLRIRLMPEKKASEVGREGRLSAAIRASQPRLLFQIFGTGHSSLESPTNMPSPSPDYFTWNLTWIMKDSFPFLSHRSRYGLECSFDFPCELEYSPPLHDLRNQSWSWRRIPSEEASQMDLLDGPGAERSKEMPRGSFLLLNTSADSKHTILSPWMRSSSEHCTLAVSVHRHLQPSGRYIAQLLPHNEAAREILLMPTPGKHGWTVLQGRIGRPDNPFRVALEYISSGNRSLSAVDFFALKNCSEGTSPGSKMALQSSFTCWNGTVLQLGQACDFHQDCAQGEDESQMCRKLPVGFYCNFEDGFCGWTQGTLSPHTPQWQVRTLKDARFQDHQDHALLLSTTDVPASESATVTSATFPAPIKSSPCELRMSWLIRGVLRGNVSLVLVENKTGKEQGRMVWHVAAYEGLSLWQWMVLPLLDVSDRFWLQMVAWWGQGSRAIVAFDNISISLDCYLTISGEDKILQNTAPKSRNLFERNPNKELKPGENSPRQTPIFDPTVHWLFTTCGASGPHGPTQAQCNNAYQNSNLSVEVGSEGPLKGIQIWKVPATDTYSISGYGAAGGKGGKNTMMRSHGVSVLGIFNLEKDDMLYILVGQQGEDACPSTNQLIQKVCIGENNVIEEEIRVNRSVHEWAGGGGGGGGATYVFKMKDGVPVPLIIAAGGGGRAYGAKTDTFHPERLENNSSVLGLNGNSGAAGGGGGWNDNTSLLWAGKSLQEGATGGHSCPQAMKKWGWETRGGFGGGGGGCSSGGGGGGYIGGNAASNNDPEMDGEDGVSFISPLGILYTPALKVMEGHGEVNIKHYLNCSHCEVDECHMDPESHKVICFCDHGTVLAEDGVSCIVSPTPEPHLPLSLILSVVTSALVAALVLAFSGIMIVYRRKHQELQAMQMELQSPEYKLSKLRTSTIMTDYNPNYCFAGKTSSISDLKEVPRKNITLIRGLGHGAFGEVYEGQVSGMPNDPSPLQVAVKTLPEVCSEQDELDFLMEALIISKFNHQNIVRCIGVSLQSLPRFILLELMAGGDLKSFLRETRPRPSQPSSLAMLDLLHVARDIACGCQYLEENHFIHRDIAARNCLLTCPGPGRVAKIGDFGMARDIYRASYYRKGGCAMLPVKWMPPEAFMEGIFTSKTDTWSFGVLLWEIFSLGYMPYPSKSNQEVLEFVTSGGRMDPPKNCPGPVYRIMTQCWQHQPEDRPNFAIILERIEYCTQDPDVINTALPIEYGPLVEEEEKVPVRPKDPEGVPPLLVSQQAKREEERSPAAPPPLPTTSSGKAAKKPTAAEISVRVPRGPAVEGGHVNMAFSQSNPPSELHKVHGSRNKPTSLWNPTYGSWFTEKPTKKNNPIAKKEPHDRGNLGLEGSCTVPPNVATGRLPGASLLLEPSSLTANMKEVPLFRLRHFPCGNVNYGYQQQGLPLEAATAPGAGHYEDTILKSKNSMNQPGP", "assay": "Inhibition of ALK phosphorylation at Tyr1604 residue in human NCI-H3122 cells harboring EML4-fused ALK at 100 nM after 2 hrs by immunoblot method", "format": "cell-based"}, "[16]": {"molecular_target": "T2, ALK tyrosine kinase receptor", "assay": "Inhibition of ALK in human NCI-H3122 cells harboring EML4-fused ALK assessed as reduction in ALK-induced AKT phosphorylation at Ser473 residue up to 3 uM after 2 hrs by immunoblot method", "format": "cell-based"}, "[17]": {"molecular_target": "T2, ALK tyrosine kinase receptor", "assay": "Inhibition of ALK in human NCI-H3122 cells harboring EML4-fused ALK assessed as reduction in ALK-induced ERK phosphorylation at Thr202/Tyr204 residues up to 3 uM after 2 hrs by immunoblot method", "format": "cell-based"}, "PC-9 [18]": {"test_system": "PC-9", "assay": "Cell cycle arrest in human PC9 cells assessed as accumulation at G0/G1 phase at 0.03 to 1 uM after 24 hrs by propidium iodide/RNase staining-based flow cytometry", "format": "functional"}, "NCI-H3122 [19]": {"test_system": "NCI-H3122", "assay": "Cell cycle arrest in human NCI-H3122 cells assessed as accumulation at G0/G1 phase at 0.03 to 0.3 uM after 24 hrs by propidium iodide/RNase staining-based flow cytometry", "format": "functional"}, "A549 [20]": {"test_system": "A549", "assay": "Cell cycle arrest in human A549 cells assessed as accumulation at G0/G1 phase at 0.03 to 1 uM after 24 hrs by propidium iodide/RNase staining-based flow cytometry", "format": "functional"}, "PC-9 [21]": {"test_system": "PC-9", "assay": "Induction of apoptosis in human PC9 cells assessed as increase in cleaved caspase-3 expression level at 300 nM to 1 uM after 24 hrs by Western blot method", "format": "functional, cell-based"}, "A549 [22]": {"test_system": "A549", "assay": "Induction of apoptosis in human A549 cells assessed as increase in cleaved PARP expression level up to 1 uM after 24 hrs by Western blot method", "format": "functional, cell-based"}, "A549 [23]": {"test_system": "A549", "assay": "Induction of apoptosis in human A549 cells assessed as increase in cleaved caspase-3 expression level up to 1 uM after 24 hrs by Western blot method", "format": "functional, cell-based"}, "NCI-H3122 [24]": {"test_system": "NCI-H3122", "assay": "Antitumor activity against human NCI-H3122 cells xenografted in nu/nu mouse assessed as tumor growth inhibition at 40 mg/kg, po qd administered for 28 days", "format": "functional", "details": "672 h, read-out: TGI"}, "NCI-H3122 [25]": {"test_system": "NCI-H3122", "assay": "Induction of apoptosis in human NCI-H3122 cells xenografted in po dosed nu/nu mouse administered for 28 days by DAB-chromogen-based TUNEL assay", "format": "functional, organism-based"}, "Homo sapiens [26]": {"organism": "Homo sapiens", "assay": "Selectivity index, ratio of IC50 for recombinant human wild-type His-tagged EGFR to IC50 for recombinant human GST-tagged EGFR L858R/T790M mutant"}, "Homo sapiens [27]": {"organism": "Homo sapiens", "assay": "Selectivity index, ratio of IC50 for recombinant human wild-type His-tagged EGFR to IC50 for recombinant human GST-tagged EGFR T790M mutant"}, "Homo sapiens [28]": {"organism": "Homo sapiens", "assay": "Selectivity ratio of GI50 for inhibition of TEL-fused EGFR C797S mutant (unknown origin) expressed in mouse BAF3 cells assessed as decrease in cell proliferation to GI50 for TEL-fused EGFR (unknown origin) expressed in mouse BAF3 cells assessed as decrease in cell proliferation", "format": "cell-based"}, "[29]": {"test_system": "ALK tyrosine kinase receptor (Homo sapiens), Q9UM73 [G1202R]"}, "Mus musculus": {"test_system": "Mus musculus", "assay": "Toxicity in nu/nu mouse xenografted with human NCI-H1975 cells assessed as change in body weight at 10 to 40 mg/kg, po qd administered for 21 days", "details": "in vivo, 504 h"}, "NCI-H1975 [30]": {"test_system": "NCI-H1975", "assay": "Antitumor activity against human NCI-H1975 cells xenografted in nu/nu mouse assessed as tumor growth inhibition at 20 mg/kg, po qd administered for 21 days", "details": "504 h, read-out: TGI"}, "NCI-H1975 [31]": {"test_system": "NCI-H1975", "assay": "Antitumor activity against human NCI-H1975 cells xenografted in nu/nu mouse assessed as tumor weight at 10 mg/kg, po qd administered for 21 days (reference value: 6.05g)"}}, "note": "The source made the active and inactive calls. No cut-off for these calls is given here."}
{"smiles": "C=CC(=O)Nc1cc(Nc2ncc(Cl)c(Nc3ccccc3S(=O)(=O)C(C)C)n2)c(OC)cc1N1CCCN(C)CC1", "values": [{"measurement": "IC50", "setting": "[1]", "result": 108, "unit": "nM"}, {"measurement": "IC50", "setting": "[2]", "result": 3.9, "unit": "nM"}, {"measurement": "IC50", "setting": "[3]", "result": 3.6, "unit": "nM"}, {"measurement": "Ratio IC50", "setting": "Homo sapiens [4]", "result": "20 to 30"}, {"measurement": "GI50 at 72 h", "setting": "[5]", "result": 1200, "unit": "nM"}, {"measurement": "Activity", "setting": "NCI-H1975 [6]", "result": "Active"}, {"measurement": "AUC(0-t)", "setting": "[7]", "result": 707, "unit": "ng·h/mL"}, {"measurement": "Cmax", "setting": "[8]", "result": 1490, "unit": "ng/mL"}, {"measurement": "bioavailability", "setting": "[9]", "result": 16.1, "unit": "%"}, {"measurement": "AUC(0-inf)", "setting": "[10]", "result": 1300, "unit": "ng·h/mL"}, {"measurement": "inhibition", "setting": "[11]", "result": "Active"}, {"measurement": "inhibition", "setting": "[12]", "result": "inactive"}, {"measurement": "inhibition", "setting": "[13]", "result": "inactive"}, {"measurement": "inhibition", "setting": "[14]", "result": "inactive"}, {"measurement": "inhibition", "setting": "[15]", "result": "Active"}, {"measurement": "inhibition", "setting": "[16]", "result": "Active"}, {"measurement": "inhibition", "setting": "[17]", "result": "Active"}, {"measurement": "Activity", "setting": "PC-9 [18]", "result": "Active"}, {"measurement": "Activity", "setting": "NCI-H3122 [19]", "result": "Active"}, {"measurement": "Activity", "setting": "A549 [20]", "result": "inactive"}, {"measurement": "Activity", "setting": "PC-9 [21]", "result": "Active"}, {"measurement": "Activity", "setting": "A549 [22]", "result": "inactive"}, {"measurement": "Activity", "setting": "A549 [23]", "result": "inactive"}, {"measurement": "inhibition in vivo at 40 mg/kg", "setting": "NCI-H3122 [24]", "result": 78.4, "unit": "%"}, {"measurement": "Activity", "setting": "NCI-H3122 [25]", "result": "Dose-dependent effect"}, {"measurement": "Ratio IC50", "setting": "Homo sapiens [26]", "result": "20 to 30"}, {"measurement": "Ratio IC50", "setting": "Homo sapiens [27]", "result": "20 to 30"}, {"measurement": "RatioGI50", "setting": "Homo sapiens [28]", "result": 15}, {"measurement": "GI50", "setting": "[29]", "result": 460, "unit": "nM"}, {"measurement": "Activity", "setting": "Mus musculus", "result": "Non-Toxic"}, {"measurement": "inhibition in vivo at 20 mg/kg", "setting": "NCI-H1975 [30]", "result": 96, "unit": "%"}, {"measurement": "Activity", "setting": "NCI-H1975 [31]", "result": 1.58, "unit": "g"}]}
